According to ChEMBL document CHEMBL3745596, “Chlorophenoxy aminoalkyl derivatives as histamine H(3)R ligands and antiseizure agents” (Bioorg Med Chem, 2016):
Active and inactive are the calls of the source.

Columns and labels:
Mus musculus [1] = experiment: Neurotoxicity in CF1 albino mouse at 3 mg/kg, ip after 0.5 hrs by rotarod test; format: toxicity, organism-based; details: in vivo
Summary of the method: (§1)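 Rotarod neurotoxicity in male albino CF-1 mice dosed ip with compound suspended in 0.5% methylcellulose. Animal placed on a 1 inch diameter knurled plastic rod rotating at 6 rpm. Neurotoxicity scored when the animal falls off three times within 1 min. Readout is number of animals toxic/number tested at the stated time after dosing. TD50 with 95% confidence interval from the quantitative study.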

Mus musculus [2] = experiment: Neurotoxicity in CF1 albino mouse at 30 mg/kg, ip after 4 hrs by rotarod test; format: toxicity, organism-based; details: in vivo; summary of the method: as §1
Mus musculus [3] = experiment: Anticonvulsant activity in CF1 albino mouse assessed as protection against maximal electroshock-induced seizure at 3 mg/kg, ip after 0.5 hrs; format: functional, organism-based
Summary of the method: (§2)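 Male CF-1 mice dosed ip as suspension in 0.5% methylcellulose. Corneal electrodes deliver 60 Hz alternating current, 50 mA for […], after a drop of 0.5% tetracaine HCl in 0.9% NaCl per eye. Protection means abolition of hindlimb tonic extension; scored as protected/tested, or ED50 with 95% confidence interval.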

Mus musculus [4] = experiment: Anticonvulsant activity in CF1 albino mouse assessed as protection against maximal electroshock-induced seizure at 100 mg/kg, ip after 0.5 hrs; format: functional, organism-based; summary of the method: as §2
Mus musculus [5] = experiment: Neurotoxicity in CF1 albino mouse at 10 mg/kg, ip after 0.5 hrs by rotarod test; format: toxicity, organism-based; details: in vivo
Summary of the method: (§3)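 Rotarod neurotoxicity in male CF-1 mice dosed ip as 0.5% methylcellulose suspension: mouse placed on 1 inch knurled rod rotating at 6 rpm; toxicity when the animal falls off three times within 1 min, with other signs noted. Scored as toxic/tested at 0.5 h and 4 h.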

Mus musculus [6] = experiment: Neurotoxicity in CF1 albino mouse assessed as unable to grasp rotarod at 100 mg/kg, ip after 0.5 hrs by rotarod test; format: toxicity, organism-based; details: in vivo; summary of the method: as §3
Mus musculus [7] = experiment: Anticonvulsant activity in CF1 albino mouse assessed as protection against 6 Hz-psychomotor-induced seizure at 50 mg/kg, ip after 4 hrs; format: functional, organism-based
Summary of the method: (§4)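 Male CF-1 mice, ip suspension in 0.5% methylcellulose. Corneal stimulation 0.2 ms monopolar rectangular pulses at 6 Hz, 32 mA for 3 s via constant-current device; mice without minimal clonic phase seizure counted protected. Groups of four; read at 0.25, 0.5, 1, 2, 4 h; result as protected/tested.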

Mus musculus [8] = experiment: Anticonvulsant activity in CF1 albino mouse assessed as protection against 6 Hz-psychomotor-induced seizure at 50 mg/kg, ip after 1 hr; format: functional, organism-based; summary of the method: as §4
Mus musculus [9] = experiment: Anticonvulsant activity in CF1 albino mouse assessed as protection against maximal electroshock-induced seizure at 30 mg/kg, ip after 0.5 hrs; format: functional, organism-based; summary of the method: as §2
Histamine H3 receptor = Histamine H3 receptor (Homo sapiens, UniProt Q9Y5N1); experiment: Displacement of [3H]-Nalpha-methylhistamine from human recombinant histamine H3 receptor expressed in HEK293 cells after 90 mins; format: cell-based
Mus musculus [10] = experiment: Neurotoxicity in CF1 albino mouse at 30 mg/kg, ip after 0.5 hrs by rotarod test; format: toxicity, organism-based; details: in vivo; summary of the method: as §1
Mus musculus [11] = experiment: Anticonvulsant activity in CF1 albino mouse assessed as protection against maximal electroshock-induced seizure at 100 mg/kg, ip after 4 hrs; format: functional, organism-based; summary of the method: as §2
Rattus norvegicus [12] = experiment: Anticonvulsant activity in Sprague-Dawley rat assessed as protection against maximal electroshock-induced seizure at 30 mg/kg, po; format: functional
Mus musculus [13] = experiment: Anticonvulsant activity in CF1 albino mouse assessed as protection against subcutaneous pentetrazole-induced seizure at 30 mg/kg, ip after 4 hrs; format: functional, organism-based
Summary of the method: (§5)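 Male CF-1 mice, ip in 0.5% methylcellulose; pentetrazole at CD97 (85 mg/kg) injected subcutaneously in a loose fold of neck skin. Observed 30 min; absence of even a threshold seizure (single clonic spasm lasting at least 5 s) counted as protection. Scored protected/tested, or ED50.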

Mus musculus [14] = experiment: Neurotoxicity in CF1 albino mouse at 300 mg/kg, ip after 4 hrs by rotarod test; format: toxicity, organism-based; details: in vivo; summary of the method: as §1
Mus musculus [15] = experiment: Anticonvulsant activity in CF1 albino mouse assessed as protection against subcutaneous pentetrazole-induced seizure at 100 mg/kg, ip after 4 hrs; format: functional, organism-based; summary of the method: as §5
Mus musculus [16] = experiment: Neurotoxicity in CF1 albino mouse at 50 mg/kg, ip after 4 hrs by rotarod test; format: toxicity, organism-based; details: in vivo; summary of the method: as §1
Mus musculus [17] = experiment: Anticonvulsant activity in CF1 albino mouse assessed as protection against 6 Hz-psychomotor-induced seizure at 50 mg/kg, ip after 0.5 hrs; format: functional, organism-based; summary of the method: as §4
Mus musculus [18] = experiment: Anticonvulsant activity in CF1 albino mouse assessed as protection against subcutaneous pentetrazole-induced seizure at 30 mg/kg, ip after 0.5 hrs; format: functional, organism-based; summary of the method: as §5
Mus musculus [19] = experiment: Anticonvulsant activity in CF1 albino mouse assessed as protection against 6 Hz-psychomotor-induced seizure at 50 mg/kg, ip after 0.25 hrs; format: functional, organism-based; summary of the method: as §4
Mus musculus [20] = experiment: Neurotoxicity in CF1 albino mouse at 50 mg/kg, ip after 1 hr by rotarod test; format: toxicity, organism-based; details: in vivo; summary of the method: as §1
Mus musculus [21] = experiment: Anticonvulsant activity in CF1 albino mouse assessed as protection against subcutaneous pentetrazole-induced seizure at 100 mg/kg, ip after 0.5 hrs; format: functional, organism-based; summary of the method: as §5
Mus musculus [22] = experiment: Neurotoxicity in CF1 albino mouse at 50 mg/kg, ip after 2 hrs by rotarod test; format: toxicity, organism-based; details: in vivo; summary of the method: as §1
Mus musculus [23] = experiment: Anticonvulsant activity in CF1 albino mouse assessed as protection against maximal electroshock-induced seizure at 30 mg/kg, ip after 4 hrs; format: functional, organism-based; summary of the method: as §2
Mus musculus [24] = experiment: Neurotoxicity in CF1 albino mouse assessed as death at 300 mg/kg, ip after 0.5 hrs by rotarod test; format: toxicity, organism-based; details: in vivo
Summary of the method: (§6)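 Male albino CF-1 mice dosed ip with compound suspended in 0.5% methylcellulose, then placed on a 1-inch knurled plastic rod turning at 6 rpm. A fall three times within 1 min counted as neurotoxicity. Observations were made at 0.5 h and 4 h after dosing. Result given as animals showing toxicity per animals tested, with the kind of toxicity recorded.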

Mus musculus [25] = experiment: Neurotoxicity in CF1 albino mouse at 50 mg/kg, ip after 0.5 hrs by rotarod test; format: toxicity, organism-based; details: in vivo; summary of the method: as §1
Mus musculus [26] = experiment: Anticonvulsant activity in CF1 albino mouse assessed as protection against maximal electroshock-induced seizure at 10 mg/kg, ip after 0.5 hrs; format: functional, organism-based; summary of the method: as §2
Mus musculus [27] = experiment: Neurotoxicity in CF1 albino mouse at 100 mg/kg, ip after 4 hrs by rotarod test; format: toxicity, organism-based; details: in vivo; summary of the method: as §1
Rattus norvegicus [28] = experiment: Anticonvulsant activity in Sprague-Dawley rat assessed as protection against pilocarpine-induced convulsive status epilepticus at 65 mg/kg, ip; format: functional, organism-based
Summary of the method: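 Male Sprague Dawley rats (150–180 g) dosed ip, pilocarpine 50 mg/kg ip given; compound dosed immediately at first behavioral Stage 3 seizure or 30 min later. Number protected from Racine Stage 3 or greater seizures recorded.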

Mus musculus [29] = experiment: Neurotoxicity in CF1 albino mouse assessed as death at 300 mg/kg, ip after 4 hrs by rotarod test; format: toxicity, organism-based; details: in vivo; summary of the method: as §6
Mus musculus [30] = experiment: Neurotoxicity in CF1 albino mouse assessed as unable to grasp rotarod, death and loss of righting reflux at 100 mg/kg, ip after 0.5 hrs by rotarod test; format: toxicity, organism-based; details: in vivo; summary of the method: as §6

Sequence of Histamine H3 receptor (Q9Y5N1 whole entry): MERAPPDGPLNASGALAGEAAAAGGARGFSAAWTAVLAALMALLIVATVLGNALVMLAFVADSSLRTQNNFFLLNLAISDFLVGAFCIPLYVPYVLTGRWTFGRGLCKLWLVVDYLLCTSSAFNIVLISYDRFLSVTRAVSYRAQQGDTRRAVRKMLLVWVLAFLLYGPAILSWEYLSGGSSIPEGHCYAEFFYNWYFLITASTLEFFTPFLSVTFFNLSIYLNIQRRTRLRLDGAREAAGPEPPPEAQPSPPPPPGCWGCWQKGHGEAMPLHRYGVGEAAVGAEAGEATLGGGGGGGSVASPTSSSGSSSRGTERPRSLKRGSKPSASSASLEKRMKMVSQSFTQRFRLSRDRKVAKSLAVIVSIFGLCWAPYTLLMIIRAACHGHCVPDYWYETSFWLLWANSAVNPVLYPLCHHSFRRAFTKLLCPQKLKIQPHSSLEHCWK

SMILES	Activity (Mus musculus [1])	Activity (Mus musculus [2])	Activity (Mus musculus [3])	Activity (Mus musculus [4])	Activity (Mus musculus [5])	Activity (Mus musculus [9])	Ki (Histamine H3 receptor)	Activity (Mus musculus [10])	Activity (Mus musculus [11])	Activity (Mus musculus [13])	Activity (Mus musculus [14])	Activity (Mus musculus [15])	Activity (Mus musculus [18])	Activity (Mus musculus [21])	Activity (Mus musculus [23])	Activity (Mus musculus [24])	Activity (Mus musculus [26])	Activity (Mus musculus [27])	further results
CC1CCCN(CCCCCCOc2cccc(Cl)c2)C1.O=C(O)C(=O)O (stereo unspecified)	Non-toxic	Non-toxic	inactive	Active	Non-toxic	Active	174 nM	Non-toxic	Active	inactive	Non-toxic	inactive	inactive	inactive	inactive	Toxic	inactive	Non-toxic	Activity (Mus musculus [6]): Toxic; Activity (Mus musculus [7]): inactive; Activity (Mus musculus [8]): inactive; Activity (Rattus norvegicus [12]): inactive; Activity (Mus musculus [16]): Non-toxic; Activity (Mus musculus [17]): inactive; Activity (Mus musculus [19]): inactive; Activity (Mus musculus [20]): Non-toxic; Activity (Mus musculus [22]): Non-toxic; Activity (Mus musculus [25]): Non-toxic
Clc1cccc(OCCCCCCCN2CCCCC2)c1.O=C(O)C(=O)O	–	Non-toxic	–	inactive	–	inactive	333 nM	Non-toxic	inactive	inactive	–	inactive	inactive	inactive	inactive	Toxic	–	Non-toxic	Activity (Rattus norvegicus [28]): Active; Activity (Mus musculus [29]): Non-toxic
Clc1ccc(OCCCCCN2CCCCCC2)cc1.O=C(O)C(=O)O	Non-toxic	Non-toxic	inactive	–	Non-toxic	Active	371 nM	Non-toxic	Active	inactive	Non-toxic	inactive	inactive	inactive	inactive	Toxic	inactive	Non-toxic	Activity (Mus musculus [30]): Toxic
